Data published in ChEMBL document CHEMBL3769305, “Glucose-functionalized amino-OPEs as biocompatible photosensitizers in PDT” (Eur J Med Chem, 2016).
The source made the active and inactive calls. The calls are words filed in the database; no cut-off is given here.

What was measured:
[1] = Dark toxicity against human Hep2 cells assessed as cell survival at 10 uM incubated for 6 hrs measured after 24 hrs by MTT assay; format: cell-based, HEp-2; settings: read-out: Survival
Procedure, shortened: (§1)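 Cells (HaCaT and HeLa in DMEM, HEp-2 in RPMI, each with 10% FBS, at 37 °C and 5% CO2) were treated at 60–70% confluence. The compound was added from a 10^-3 M DMSO stock in medium with 1% FBS (final DMSO <0.5%) at 3·10^-6 to 2.5·10^-5 M and kept in the dark (6 h per table footnote, 18 h per methods). After 24 h, MTT at 50 µg/mL for 4 h, read at 542 nm as % of control OD.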

HeLa [2] = experiment: Induction of morphological changes in human HeLa cells assessed as nuclear retraction at LD50 after 24 hrs by Hoechst 33258 staining-based fluorescence microscopy in presence of UVA light; format: functional, cell-based
HEp-2 [3] = experiment: Induction of microtubule disruption in human Hep2 cells assessed as increase in altered metaphase at LD50 after 24 hrs by immunofluorescence assay in presence of UVA light; format: cell-based
HeLa [4] = experiment: Increase in mitotic nuclei level in human HeLa cells at LD50 after 24 hrs by Hoechst 33258 staining-based fluorescence microscopy in presence of UVA light; format: functional, cell-based
HaCaT [5] = experiment: Induction of necrosis in human HaCaT cells at LD50 after 24 hrs by acridine orange/ethidium bromide staining-based assay in presence of 0.25 to 0.5 J/cm'2 UVA light; format: cell-based
HaCaT [6] = experiment: Induction of cell morphological changes in human HaCaT cells assessed as cytoplasmic retraction at 3 to 5 uM after 24 hrs by Hoechst 33258 staining-based phase contrast microscopy in presence of UVA light
HEp-2 [7] = experiment: Induction of cell morphological changes in human Hep2 cells assessed as cell detachment from substrate at 3 to 5 uM after 24 hrs by Hoechst 33258 staining-based phase contrast microscopy in presence of UVA light; format: functional
[8] = Induction of microtubule disruption in human HaCaT cells assessed as increase in altered metaphase at LD50 after 24 hrs by immunofluorescence assay in presence of UVA light; format: cell-based
HEp-2 [9] = experiment: Induction of apoptosis in human Hep2 cells at LD50 after 24 hrs by acridine orange/ethidium bromide staining-based assay in presence of 0.25 to 0.5 J/cm'2 UVA light; format: functional, cell-based
HEp-2 [10] = experiment: Induction of cell morphological changes in human Hep2 cells assessed as appearance of rounded cells at 3 to 5 uM after 24 hrs by Hoechst 33258 staining-based phase contrast microscopy in presence of UVA light; format: functional
HEp-2 [11] = experiment: Induction of apoptotic morphological changes in human Hep2 cells at LD50 after 24 hrs by Hoechst 33258 staining-based fluorescence microscopy in presence of UVA light; format: functional, cell-based
HEp-2 [12] = experiment: Induction of microtubule disruption in human Hep2 cells assessed as appearance of extrapoles at LD50 after 24 hrs by immunofluorescence assay in presence of UVA light; format: cell-based
HaCaT [13] = experiment: Phototoxicity against human HaCaT cells assessed as cell lethality at 3 to 250 uM incubated for 6 hrs followed by UV irradiation at 2 J/cm'2 measured after 24 hrs by MTT assay; format: cell-based
Procedure, shortened: (§2)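 Cultures at 60–70% confluence were loaded with the photosensitizer for 6 h in medium with 1% FBS and <0.5% DMSO. Medium was then replaced and cells were irradiated with UVA (300–400 nm, 15.9 W/m² at 10 cm), then washed and kept in complete medium for 24 h. Survival was read by MTT (50 µg/mL, 4 h, 542 nm) as % of untreated control OD.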

[14] = Induction of microtubule disruption in human HaCaT cells at LD50 after 24 hrs by immunofluorescence assay in presence of UVA light; format: cell-based
HaCaT [15] = experiment: Induction of apoptosis in human HaCaT cells at LD50 after 24 hrs by acridine orange/ethidium bromide staining-based assay in presence of 0.25 to 0.5 J/cm'2 UVA light; format: cell-based
HeLa [16] = experiment: Induction of microtubule disruption in human HeLa cells assessed as appearance of extrapoles at LD50 after 24 hrs by immunofluorescence assay in presence of UVA light; format: cell-based
HaCaT [17] = experiment: Drug uptake in human HaCaT cells at 1 uM after 6 hrs by fluorescence microscopy; format: ADME, cell-based
Procedure, shortened: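 Cells on glass coverslips at 60–70% confluence were exposed to 1×10^-6 M compound in medium with 1% FBS (DMSO <0.5%) for 6 h at 37 °C. After two PBS washes they were imaged live under UV excitation (365 nm), with blue excitation (460–490 nm) also used. Untreated cells served as autofluorescence controls.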

HEp-2 [18] = experiment: Induction of necrotic morphological changes in human Hep2 cells at LD50 after 24 hrs by Hoechst 33258 staining-based fluorescence microscopy in presence of UVA light; format: functional, cell-based
HeLa [19] = experiment: Induction of cell morphological changes in human HeLa cells assessed as cellular stretching at 3 to 5 uM after 24 hrs by Hoechst 33258 staining-based phase contrast microscopy in presence of UVA light; format: functional
HeLa [20] = experiment: Induction of microtubule disruption in human HeLa cells assessed as increase in altered metaphase at LD50 after 24 hrs by immunofluorescence assay in presence of UVA light; format: cell-based
[21] = Phototoxicity against human Hep2 cells assessed as cell lethality at 3 to 250 uM incubated for 6 hrs followed by UV irradiation at 1 J/cm'2 measured after 24 hrs by MTT assay; format: functional, HEp-2; procedure, shortened: as §2
[22] = Induction of singlet-oxygen generation at 5 x 10^-5 M irradiated at 390 nm by uric acid degradation assay; format: physicochemical; settings: 0.39 µM
[23] = Dark toxicity against human HaCaT cells assessed as cell survival at 10 uM incubated for 6 hrs measured after 24 hrs by MTT assay; format: cell-based; settings: read-out: Survival; procedure, shortened: as §1
HEp-2 [24] = experiment: Induction of microtubule disruption in human Hep2 cells assessed as increase in mitotic index at LD50 after 24 hrs by immunofluorescence assay in presence of UVA light; format: cell-based
[25] = Dark toxicity against human HeLa cells assessed as cell survival at 10 uM incubated for 6 hrs measured after 24 hrs by MTT assay; format: cell-based; settings: read-out: Survival; procedure, shortened: as §1
[26] = Phototoxicity against human HaCaT cells incubated for 6 hrs followed by UV irradiation at 0.25 J/cm'2 measured after 24 hrs by MTT assay; format: cell-based; settings: read-out: LD50; procedure, shortened: as §2
HeLa [27] = experiment: Induction of apoptosis in human HeLa cells at LD50 after 24 hrs by acridine orange/ethidium bromide staining-based assay in presence of 0.25 to 0.5 J/cm'2 UVA light; format: functional, cell-based
[28] = Induction of singlet-oxygen generation at 5 x 10^-5 M irradiated at 380 nm by uric acid degradation assay; format: physicochemical; settings: 0.38 µM

SMILES	viability at 6 h, 10 µM [1] [%]	Activity (HeLa [2])	Activity (HEp-2 [3])	Activity (HeLa [4])	Activity (HaCaT [5])	Activity (HaCaT [6])	Activity (HEp-2 [7])	Activity [8]	Activity (HEp-2 [9])	Activity (HEp-2 [10])	Activity (HEp-2 [11])	Activity (HEp-2 [12])	mortality (HaCaT [13]) [%]	Activity [14]	Activity (HaCaT [15])	Activity (HeLa [16])	Drug uptake (HaCaT [17])	Activity (HEp-2 [18])	Activity (HeLa [19])	Activity (HeLa [20])	other results
COc1cc(C#Cc2ccc(C#CCO[C@@H]3O[C@H](CO)[C@@H](O)[C@H](O)[C@H]3O)cc2N(C)C)c(OC)cc1C#Cc1ccc(C#CCO[C@@H]2O[C@H](CO)[C@@H](O)[C@H](O)[C@H]2O)cc1N(C)C	80.1	Active	Active	Active	Toxic	Toxic	Active	Non-toxic	Active	Active	Active	Active	> 50	Toxic	Toxic	Active	Active	Active	Active	Active	mortality [21]: >50%; Activity [22]: Active; viability at 6 h, 10 µM [23]: 70.2%; Activity (HEp-2 [24]): Active; viability at 6 h, 10 µM [25]: 76.9%; CC50 at 24 h [26]: 3000 nM; Activity (HeLa [27]): Active
COc1cc(C#Cc2ccc(C#Cc3cc(OC)c(C#CCO[C@@H]4O[C@H](CO)[C@@H](O)[C@H](O)[C@H]4O)cc3OC)c(N(C)C)c2)c(OC)cc1C#CCO[C@@H]1O[C@H](CO)[C@@H](O)[C@H](O)[C@H]1O	85.6	Active	Active	Active	Toxic	Toxic	Active	Non-toxic	Active	Active	Active	Active	> 50	Toxic	Toxic	Active	Active	Active	Active	Active	Activity [28]: Active; mortality [21]: >50%; viability at 6 h, 10 µM [23]: 71.5%; Activity (HEp-2 [24]): Active; viability at 6 h, 10 µM [25]: 82.2%; CC50 at 24 h [26]: 3000 nM; Activity (HeLa [27]): Active
